This note sets out measurements from ChEMBL document CHEMBL1799916, “Novel 3,5-bis(bromohydroxybenzylidene)piperidin-4-ones as coactivator-associated arginine methyltransferase 1 inhibitors: enzyme selectivity and cellular activity” (J Med Chem, 2011).

Test [1] addresses T1, Histone-arginine methyltransferase CARM1 (Homo sapiens) (UniProt Q86X55).
T1 sequence (whole entry): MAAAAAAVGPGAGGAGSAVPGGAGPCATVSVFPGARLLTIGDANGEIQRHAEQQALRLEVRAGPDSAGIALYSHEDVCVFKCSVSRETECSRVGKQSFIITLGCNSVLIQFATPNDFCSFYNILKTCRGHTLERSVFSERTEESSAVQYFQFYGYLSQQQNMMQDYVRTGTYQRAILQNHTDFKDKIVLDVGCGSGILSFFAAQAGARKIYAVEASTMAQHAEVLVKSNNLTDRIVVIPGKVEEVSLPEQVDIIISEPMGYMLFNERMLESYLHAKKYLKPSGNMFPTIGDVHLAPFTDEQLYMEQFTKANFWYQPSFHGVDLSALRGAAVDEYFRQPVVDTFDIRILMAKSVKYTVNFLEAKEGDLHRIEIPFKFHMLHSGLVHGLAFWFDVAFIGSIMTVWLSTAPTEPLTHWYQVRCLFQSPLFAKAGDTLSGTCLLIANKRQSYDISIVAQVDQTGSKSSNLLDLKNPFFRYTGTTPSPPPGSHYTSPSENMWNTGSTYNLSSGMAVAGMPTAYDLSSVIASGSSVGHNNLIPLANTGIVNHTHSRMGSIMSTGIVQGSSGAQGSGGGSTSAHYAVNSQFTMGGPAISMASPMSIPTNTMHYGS
Nature of the test: Inhibition of CARM1-mediated methylation of PABP1 at 100 uM after 90 mins by scintillation counting in presence of S-adenosyl-l-[methyl-3H]methionine. The essentials:
(§1)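 Compound at 100 μM with 0.1–0.2 μM recombinant enzyme and 0.5–1.5 μM substrate in PBS pH 7.4 containing [³H]AdoMet. Incubated 30 °C for 90 min, then SDS-PAGE, PVDF transfer and overnight film fluorography. Ponceau-stained substrate bands cut out and dpm counted by liquid scintillation.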

Test [2] has as its target T1, Histone-arginine methyltransferase CARM1 (Homo sapiens). The test can be described thus: Inhibition of CARM1-mediated methylation of CA150 at 100 uM after 90 mins by scintillation counting in presence of S-adenosyl-l-[methyl-3H]methionine. The essentials:
as §1

Test [3] deals with Histone-lysine N-methyltransferase, H3 lysine-79 specific (Homo sapiens) (UniProt Q8TEK3). The test can be described thus: Inhibition of DOTL1-mediated methylation of nucleosome at 100 uM after 90 mins by scintillation counting in presence of S-adenosyl-l-[methyl-3H]methionine. The essentials: as §1
Sequence of Histone-lysine N-methyltransferase, H3 lysine-79 specific (Homo sapiens) (Q8TEK3 whole entry, looked up): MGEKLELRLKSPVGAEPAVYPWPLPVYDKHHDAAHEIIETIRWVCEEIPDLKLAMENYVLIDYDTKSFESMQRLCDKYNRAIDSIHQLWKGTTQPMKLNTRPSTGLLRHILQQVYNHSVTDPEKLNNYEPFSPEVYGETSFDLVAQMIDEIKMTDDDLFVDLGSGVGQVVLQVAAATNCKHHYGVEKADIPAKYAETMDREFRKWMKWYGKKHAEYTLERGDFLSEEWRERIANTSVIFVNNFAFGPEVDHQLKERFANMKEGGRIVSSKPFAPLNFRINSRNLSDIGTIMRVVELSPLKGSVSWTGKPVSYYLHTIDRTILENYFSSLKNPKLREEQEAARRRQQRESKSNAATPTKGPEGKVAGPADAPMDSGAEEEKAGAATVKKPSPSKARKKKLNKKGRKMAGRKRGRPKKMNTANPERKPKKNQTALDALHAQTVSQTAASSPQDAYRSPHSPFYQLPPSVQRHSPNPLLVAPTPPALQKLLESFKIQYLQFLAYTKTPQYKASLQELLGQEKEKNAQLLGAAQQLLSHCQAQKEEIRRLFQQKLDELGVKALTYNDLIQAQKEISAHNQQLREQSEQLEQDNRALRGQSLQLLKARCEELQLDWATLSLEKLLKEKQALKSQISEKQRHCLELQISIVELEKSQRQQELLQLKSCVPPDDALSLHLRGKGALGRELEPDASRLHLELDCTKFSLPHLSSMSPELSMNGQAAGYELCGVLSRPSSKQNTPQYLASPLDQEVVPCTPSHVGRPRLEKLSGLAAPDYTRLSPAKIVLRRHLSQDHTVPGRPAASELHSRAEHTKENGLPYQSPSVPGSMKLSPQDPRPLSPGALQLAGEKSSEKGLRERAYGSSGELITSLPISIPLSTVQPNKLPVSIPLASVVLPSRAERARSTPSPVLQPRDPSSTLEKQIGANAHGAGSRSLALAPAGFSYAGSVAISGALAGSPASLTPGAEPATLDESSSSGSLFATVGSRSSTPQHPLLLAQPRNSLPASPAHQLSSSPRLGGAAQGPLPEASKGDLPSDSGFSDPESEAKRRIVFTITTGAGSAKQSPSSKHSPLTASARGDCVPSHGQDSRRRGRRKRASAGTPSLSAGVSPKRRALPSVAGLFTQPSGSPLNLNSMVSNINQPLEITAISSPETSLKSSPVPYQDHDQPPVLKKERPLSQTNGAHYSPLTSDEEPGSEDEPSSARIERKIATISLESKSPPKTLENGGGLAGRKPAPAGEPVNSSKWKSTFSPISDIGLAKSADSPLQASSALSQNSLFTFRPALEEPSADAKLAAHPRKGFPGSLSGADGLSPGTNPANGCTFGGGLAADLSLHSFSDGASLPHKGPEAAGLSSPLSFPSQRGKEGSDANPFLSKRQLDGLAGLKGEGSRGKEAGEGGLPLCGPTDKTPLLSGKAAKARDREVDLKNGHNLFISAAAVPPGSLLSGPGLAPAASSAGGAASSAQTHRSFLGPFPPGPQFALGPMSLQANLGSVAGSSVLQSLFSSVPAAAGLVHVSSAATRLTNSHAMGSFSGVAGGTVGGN
Test [4] has as its target T2, Histone-lysine N-methyltransferase EHMT2 (Homo sapiens) (UniProt Q96KQ7).
T2 sequence (whole entry): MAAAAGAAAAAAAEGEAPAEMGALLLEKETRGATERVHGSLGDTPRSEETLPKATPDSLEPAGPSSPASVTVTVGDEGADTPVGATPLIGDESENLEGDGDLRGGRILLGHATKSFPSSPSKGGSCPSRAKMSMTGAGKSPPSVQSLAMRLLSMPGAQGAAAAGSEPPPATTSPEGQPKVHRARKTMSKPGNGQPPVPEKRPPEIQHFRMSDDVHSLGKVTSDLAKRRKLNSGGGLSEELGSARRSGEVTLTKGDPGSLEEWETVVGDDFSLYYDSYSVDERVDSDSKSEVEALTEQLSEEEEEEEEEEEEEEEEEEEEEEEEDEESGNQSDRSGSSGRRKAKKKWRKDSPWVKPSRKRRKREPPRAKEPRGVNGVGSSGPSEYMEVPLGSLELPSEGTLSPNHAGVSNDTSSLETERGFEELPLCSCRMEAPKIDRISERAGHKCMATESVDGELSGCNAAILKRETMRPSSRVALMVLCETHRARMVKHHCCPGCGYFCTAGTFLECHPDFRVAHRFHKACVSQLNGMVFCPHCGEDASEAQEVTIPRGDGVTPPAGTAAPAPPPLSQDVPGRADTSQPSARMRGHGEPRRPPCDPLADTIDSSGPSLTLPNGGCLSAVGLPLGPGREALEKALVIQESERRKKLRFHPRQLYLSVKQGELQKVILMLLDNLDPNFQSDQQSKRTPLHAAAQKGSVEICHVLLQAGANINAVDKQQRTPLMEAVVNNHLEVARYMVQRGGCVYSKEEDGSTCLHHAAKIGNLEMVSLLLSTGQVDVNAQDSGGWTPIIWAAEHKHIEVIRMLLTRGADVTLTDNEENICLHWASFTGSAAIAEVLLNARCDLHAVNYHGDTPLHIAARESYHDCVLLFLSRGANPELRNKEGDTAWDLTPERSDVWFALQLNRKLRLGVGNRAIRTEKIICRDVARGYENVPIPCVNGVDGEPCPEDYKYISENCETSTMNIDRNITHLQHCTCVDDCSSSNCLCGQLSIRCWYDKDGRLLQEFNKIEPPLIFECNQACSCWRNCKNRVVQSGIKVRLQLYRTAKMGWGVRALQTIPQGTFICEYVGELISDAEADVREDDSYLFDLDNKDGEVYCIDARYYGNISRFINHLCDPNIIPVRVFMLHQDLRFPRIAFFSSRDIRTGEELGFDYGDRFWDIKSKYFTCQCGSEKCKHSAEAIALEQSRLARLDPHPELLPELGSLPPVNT
The test can be described thus: Inhibition of G9a-mediated methylation of histone H3 at 100 uM after 90 mins by scintillation counting in presence of S-adenosyl-l-[methyl-3H]methionine. The essentials:
as §1

Test [5] addresses T3, Histone-lysine N-methyltransferase SUV39H1 (Homo sapiens) (UniProt O43463).
T3 sequence (whole entry): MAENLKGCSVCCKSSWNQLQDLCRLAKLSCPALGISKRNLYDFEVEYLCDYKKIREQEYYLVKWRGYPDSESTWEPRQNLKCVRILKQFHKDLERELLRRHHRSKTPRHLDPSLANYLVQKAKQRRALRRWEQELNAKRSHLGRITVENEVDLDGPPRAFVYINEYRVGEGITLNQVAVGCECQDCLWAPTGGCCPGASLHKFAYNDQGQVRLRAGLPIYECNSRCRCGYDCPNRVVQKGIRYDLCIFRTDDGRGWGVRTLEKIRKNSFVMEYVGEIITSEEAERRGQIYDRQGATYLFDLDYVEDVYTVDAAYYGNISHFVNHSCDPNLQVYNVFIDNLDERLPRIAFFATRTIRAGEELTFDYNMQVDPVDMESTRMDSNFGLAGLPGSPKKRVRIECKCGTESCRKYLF
The test can be described thus: Inhibition of Suv39H1-mediated methylation of histone H3 at 100 uM after 90 mins by scintillation counting in presence of S-adenosyl-l-[methyl-3H]methionine.

Structures are written as SMILES. Calls of active or inactive are those of the source. The rule behind the calls is not given here.

As to `O=C1/C(=C/c2ccc(O)c(Br)c2)CN(CC(=O)c2ccccc2)C/C1=C\c1ccc(O)c(Br)c1`, the inhibition result in test [1] and in test [2] was “Active” in each case. The inhibition entry in test [3], in test [4] and in test [5] was “inactive” each time.
As to `O=C1/C(=C/c2ccc(O)c(Br)c2)CN(Cc2cccc(Cl)c2)C/C1=C\c1ccc(O)c(Br)c1`, the inhibition entry in test [1] and in test [2] was “Active” each time. In addition, the inhibition result in test [3], in test [4] and in test [5] was “inactive” each time.
Take `O=C1/C(=C/c2ccc(O)c(Br)c2)CN(Cc2ccccc2)C/C1=C\c1ccc(O)c(Br)c1`: the inhibition result in test [1] and in test [2] was “Active” each time. In addition, the inhibition result in test [3], in test [4] and in test [5] was “inactive” in each case.
